The record followed here is PMC11309612 (Medicine, 2024).

Data set [1] concerns U-87 MG human glioblastoma cells. Kind of data set: WST-1 antiproliferative assay in U-87 MG cells. Type of data set: cell-based. The conditions noted are these: for IC50: read-out: IC50 according to WST-1 results; for % viability value at the highest concentration: WST-1, highest concentration (500 µM). The procedure, abridged: (§1)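 U-87 MG glioblastoma cells or BJ foreskin fibroblasts were seeded at 3 × 10^3 per well and left 24 h. Test compound, freshly diluted in medium, was applied at 0.97–500 µM (ten concentrations) for 24 or 48 h. WST-1 reagent was added per kit and absorbance read at 540 nm. There were 7 wells per concentration and 3 independent experiments. The 0.1% DMSO control was set to 100% viability, and IC50 was derived from the % viability values.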
A general note: Tetrazolium dyes change colour on reduction, which living cells bring about.

In data set [2] the test system is BJ human healthy fibroblast cells. Kind of data set: WST-1 cytotoxicity assay in BJ cells. Type of data set: cell-based. The conditions noted are these: for IC50: read-out: IC50 according to WST-1 results. An outline of the steps: as §1
Data set [3] relates to U-87 MG cells. Nature of the data set: Annexin V and Propidium iodide staining apoptosis assay in flow cytometry. The data set is classed as cell-based, human. The conditions noted are these: for Increase of late apoptotic effects compared to U-87 MG control group: IC50 concentration, 48th hour. An outline of the steps: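 U-87 MG cells were cultured in EMEM with 10% FBS, 1% penicillin-streptomycin and 1% L-glutamine at 37°C in 5% CO2. Cells were exposed for 48 h to 150 μM test compound or 45 μM comparator, with 0.1% DMSO as control. They were detached, pelleted and washed twice in cold PBS. Annexin V/PI staining ran 20 min at room temperature in the dark, then binding buffer was added and flow cytometry was read within 30 min. Quadrant %, n = 3, mean ± SD.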
Background: A flow cytometer gives signals particle by particle.

Data set [4] has as its system U-87 MG cells. Kind of data set: Mitochondrial membrane integrity. The conditions noted are these: for Increase of mitochondrial depolarization levels compared to the control: IC50 concentration, 48th hour; for JC-1-positive cells % (lower quadrant), mitochondrial depolarization: JC-1, IC50 concentration, n = 3, mean ± SD, control 12.3 ± 2.0. Type of data set: cell-based, human. The procedure, abridged: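 U-87 MG cells were treated for 48 h with 150 μM test compound or 45 μM comparator, with 0.1% DMSO as control. Cells were pelleted at 1200 rpm for 5 min and incubated in JC-1 working solution for 15 min at 37°C. They were washed, resuspended in kit assay solution and read by flow cytometry. Upper-quadrant (viable) and lower-quadrant (JC-1-positive, depolarised) percentages were recorded; n = 3, mean ± SD.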

The subject of data set [5] is U-87 MG cells. Nature of the data set: Caspase-3 activation in flow cytometry. The data set is classed as cell-based, human. The conditions noted are these: for Caspase-3 levels compared to the control / Caspase-3-positive cells % (lower right quadrant): IC50 concentration; for Caspase-3 levels compared to the control: 48th hour; for Caspase-3-positive cells % (lower right quadrant): n = 3, mean ± SD, control 0.6 ± 0.3. An outline of the steps:
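U-87 MG cells were seeded at 1 × 10^5 per well in 6-well plates and exposed for 48 h to 150 μM test compound or 45 μM comparator, with 0.1% DMSO as control. After a PBS wash, cells were fixed and permeabilised with cytofix/cytoperm for 20 min on ice, then stained with PE rabbit anti-active caspase-3 for 30 min at room temperature. Flow cytometry gave quadrant %; n = 3, mean ± SD.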

Several values for one entry are separate records, joined by “and”; a condition that tells them apart may be missing. Equal values may be shown once. Read-outs that look alike come from different tables or passages of the source.

With `O=NN(CCCl)C(=O)NCCCl` [Carmustine, carmustine], the IC50 in data set [1] (Homo sapiens, U-87 MG, 24 h) amounted to 40.6 µM; in data set [1] (Homo sapiens, U-87 MG, 48 h), 45.7 µM; in data set [2] (Homo sapiens, BJ, 24 h), 144 µM; in data set [2] (Homo sapiens, BJ, 48 h), 81.4 µM. Also, the viability at 45.68 µM in the data set on U-87 MG cells [3] (Homo sapiens, U-87 MG, read-out: Viable cells % (lower left quadrant)) was determined as 57.6 ± 6.96%; in the data set on U-87 MG cells [4] (Homo sapiens, U-87 MG, 48 h, read-out: Viable cells % (upper quadrant)) it was 41.4 ± 3.8%; with U-87 MG cells [5] (Homo sapiens, U-87 MG, 48 h, read-out: Viable cells % (lower left quadrant)) it was 96.2 ± 0.9%. The “Increase of late apoptotic effects compared to U-87 MG control group” value in the data set with U-87 MG cells [3] was “approximately 3 times”. Also, in the data set on U-87 MG cells [4], the “Increase of mitochondrial depolarization levels compared to the control” value is on record as about 4.7 times. Besides, the “JC-1-positive cells % (lower quadrant), mitochondrial depolarization” value in the data set on U-87 MG cells [4] (48 h) is listed as 58.6 ± 3.80%. Moreover, the “Caspase-3 levels compared to the control” value with U-87 MG cells [5] is on record as “did not show any difference”. The “Caspase-3-positive cells % (lower right quadrant)” value with U-87 MG cells [5] (48 h) is recorded as 3.8 ± 1.0%.
Regarding `NC(=O)[C@H](CCCN=C(N)CCl)NC(=O)c1ccccc1` [Cl-amidine, chlorine-amidine], the “% viability value at the highest concentration” value amounted to 41.16% in data set [1] (U-87 MG, 24 hours) and 35.64% in data set [1] (U-87 MG, 48 hours). Moreover, the concentration for half-maximal inhibition (IC50) in data set [1] (U-87 MG cells, 24 h incubation) worked out at 256 µM; in data set [1] (U-87 MG cells, 48 h incubation), 150 µM; in data set [2] (BJ cells, 24 h incubation), 604 µM; in data set [2] (BJ cells, 48 h incubation) it was 549 µM. In addition, the “Increase of late apoptotic effects compared to U-87 MG control group” value with U-87 MG cells [3] came out at 2.5 times. The “Increase of mitochondrial depolarization levels compared to the control” value with U-87 MG cells [4] was “approximately 4.5 times”. The “JC-1-positive cells % (lower quadrant), mitochondrial depolarization” value with U-87 MG cells [4] (48 h) is 54.7% and 54.7 ± 11.60%. In addition, the “Caspase-3 levels compared to the control” value in the data set on U-87 MG cells [5] is given as “did not show any difference”. In addition, the “Caspase-3-positive cells % (lower right quadrant)” value with U-87 MG cells [5] (48 h) stood at 2.8 ± 0.9%.
Consider `O=P1(N(CCCl)CCCl)NCCCO1` (stereo not shown) [Cyclophosphamide, cyclophosphamide], for which the half-maximal inhibitory concentration (IC50) in data set [1] (Homo sapiens, U-87 MG, 24 h) was 581 µM; in data set [1] (Homo sapiens, U-87 MG, 48 h) it was 580 µM; in data set [2] (Homo sapiens, BJ, 24 h), 650 µM; in data set [2] (Homo sapiens, BJ, 48 h), 3970 µM. For the same molecule, the “Cytotoxic effect on BJ cells” value in data set [2] (WST-1, especially at the 48th hour) is given as “did not have a cytotoxic effect”.

For orientation: IC50 means the concentration needed to halve the response being measured.
